Experimental data reported in PMC3090679 (Biochemistry, 2011).
Changes are numbered by the printed parent chain. Entries after “also recorded” stand apart in the source; their conditions may differ. Like-named read-outs stand apart in the source and are kept apart here. Values belong to the compound of their own block, whether it stands above or below them.

What was measured:
[1] = biological target: Gαo (UniProt P59215); experiment: flow cytometry protein interaction assay
[2] = biological target: T1, RGS8 (Homo sapiens, UniProt P57771); experiment: FCPIA, RGS8/Gαo binding
T1 sequence (P57771 56-171 limits assumed): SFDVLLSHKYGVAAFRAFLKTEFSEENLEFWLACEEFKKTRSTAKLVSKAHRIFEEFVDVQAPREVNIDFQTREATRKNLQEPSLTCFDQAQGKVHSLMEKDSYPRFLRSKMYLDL

[3] = biological target: T2, papain (Carica papaya, UniProt P00784); experiment: Papain activity assay; assay type: biochemical
T2 sequence (P00784 134-345): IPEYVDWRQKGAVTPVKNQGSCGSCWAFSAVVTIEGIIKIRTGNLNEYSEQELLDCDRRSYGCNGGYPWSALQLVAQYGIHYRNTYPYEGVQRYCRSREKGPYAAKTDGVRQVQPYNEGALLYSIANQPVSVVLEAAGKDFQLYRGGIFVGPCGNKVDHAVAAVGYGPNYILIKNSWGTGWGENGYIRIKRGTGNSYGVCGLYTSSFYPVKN
In short: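 FITC-casein was added to 250 nM final. Fluorescence (ex 485/em 520 nm) was read at intervals in the dark, and concentration dependence was taken at 5 min. Values are mean±SEM of three independent experiments.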

[4] = biological target: T3, 107C RGS8 (Homo sapiens, UniProt P57771, C142S); experiment: Gel filtration then FCPIA competition, 107C RGS8; assay type: binding; conditions: 107C RGS8 after gel filtration
T3 sequence (P57771 74-189 isoform P57771-2 C160S): T1 sequence (P57771 56-171 limits assumed) with C87S

[5] = biological target: T4, RGS8cys− (C160S/C107S) (Homo sapiens, UniProt P57771, C142S/C89S); experiment: FCPIA, RGS8cys−/Gαo binding
T4 sequence (P57771 56-171 C89S/C142S): T1 sequence (P57771 56-171 limits assumed) with C34S, C87S
In short: (§1)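 RGS8 homology domain (N-terminal 6×His, pQE-80) with Cys→Ser site-directed mutations was chemically biotinylated on amines and loaded on avidin microspheres. Beads were treated with test compound or vehicle for 15 min at room temperature, then mixed with AlexaFluor-532-labelled Gαo plus GDP and aluminium fluoride. Binding was read by Luminex flow cytometry. Values are mean±SEM of three independent experiments.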

[6] = biological target: T5, WT RGS8 (Homo sapiens, UniProt P57771); experiment: ESI-LC/MS protein adduct analysis, WT RGS8; conditions: WT RGS8 2 μM
T5 sequence (P57771 56-171 limits assumed): T1 sequence (P57771 56-171 limits assumed)

[7] = tested on: Gαo-dependent membrane translocation of GFP-RGS4 in HEK293T cells; experiment: RGS4 membrane translocation in living cells; assay type: cell-based, human; conditions: 100 μM
[8] = biological target: T6, RGS4 (Homo sapiens, UniProt P49798); experiment: ThermoFluor thermal stability, RGS4; assay type: binding
T6 sequence (P49798 52-205 limits assumed): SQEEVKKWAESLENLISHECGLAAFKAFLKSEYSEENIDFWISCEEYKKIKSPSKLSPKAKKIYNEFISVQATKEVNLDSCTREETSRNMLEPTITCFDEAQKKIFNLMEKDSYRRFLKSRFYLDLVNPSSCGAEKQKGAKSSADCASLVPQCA

[9] = biological target: T1, RGS8; experiment: ThermoFluor thermal stability, RGS8; assay type: binding
[10] = biological target: T7, RGS4-stimulated GTP hydrolysis by Gαo (Homo sapiens, UniProt P49798); experiment: Single turnover GTPase assay, RGS4 GAP activity; assay type: biochemical
T7 sequence (P49798 52-205 limits assumed): T6 sequence (P49798 52-205 limits assumed)
In short: (§2)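 Single-turnover measurement of Gαo GTP hydrolysis, with or without RGS4 or RGS8, in the presence of test compound, following a previously published method. The RGS8 homology domain was an N-terminal 6×His construct from pQE-80 carrying native Cys107 and Cys160. All proteins were purified to >90% homogeneity, and Gαo activity was confirmed by [35S]GTPγS binding. Output is the GTP hydrolysis rate constant k (sec−1).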

[11] = biological target: T8, RGS16 (Homo sapiens, UniProt O15492); experiment: FCPIA, RGS16/Gαo binding
T8 sequence (O15492 1-202): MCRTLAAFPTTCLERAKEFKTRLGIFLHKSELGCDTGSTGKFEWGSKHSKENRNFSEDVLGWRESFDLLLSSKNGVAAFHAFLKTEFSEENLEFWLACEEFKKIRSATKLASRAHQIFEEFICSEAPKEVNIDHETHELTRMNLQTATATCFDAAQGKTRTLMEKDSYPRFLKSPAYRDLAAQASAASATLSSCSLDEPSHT

[12] = biological target: T9, Gαo (Homo sapiens, UniProt P09471); experiment: ThermoFluor thermal stability, Gαo; assay type: binding
[13] = biological target: T5, WT RGS8; experiment: Gel filtration then FCPIA competition, WT RGS8; assay type: binding
[14] = biological target: T10, RGS4 wild Type (Homo sapiens, UniProt P49798); experiment: FCPIA, RGS4/Gαo binding
T10 sequence (P49798 52-205 limits assumed): T6 sequence (P49798 52-205 limits assumed)

[15] = biological target: T11, RGS8-stimulated GTP hydrolysis by Gαo (Homo sapiens, UniProt P57771); experiment: Single turnover GTPase assay, RGS8 GAP activity; assay type: biochemical
T11 sequence (P57771 56-171 limits assumed): T1 sequence (P57771 56-171 limits assumed)
In short: as §2

[16] = biological target: T12, RGS7 (Homo sapiens, UniProt P49802); experiment: FCPIA, RGS7/Gαo binding
T12 sequence (P49802 333-448 limits assumed): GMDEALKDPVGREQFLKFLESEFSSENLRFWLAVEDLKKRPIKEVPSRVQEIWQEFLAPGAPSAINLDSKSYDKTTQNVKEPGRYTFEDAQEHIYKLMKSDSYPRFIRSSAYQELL
In short: (§3)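 Constructs were RGS19 ΔC11 as an MBP/10×His fusion and the RGS7 homology domain as a GST fusion. Each was chemically biotinylated, immobilised on avidin microspheres and pretreated with test compound or vehicle for 15 min at room temperature. Beads were then mixed with AlexaFluor-532-Gαo plus GDP/AlF and binding was read by flow cytometry. IC50 is the mean±SEM of at least three independent experiments.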

[17] = biological target: T13, 107C RGS8 (C160S) (Homo sapiens, UniProt P57771, C142S); experiment: FCPIA, 107C RGS8/Gαo binding
T13 sequence (P57771 74-189 isoform P57771-2 C160S): T1 sequence (P57771 56-171 limits assumed) with C87S
In short: as §1

[18] = biological target: T9, Gαo; experiment: Single turnover GTPase assay, intrinsic Gαo rate; assay type: biochemical; conditions: 100 μM
In short: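 N-terminally 6×His-tagged Gαo was purified to >90% homogeneity. Single-turnover hydrolysis of isotopically diluted γ[32P]GTP was measured. Results are expressed as the rate constant k (sec−1) of GTP hydrolysis.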

[19] = biological target: T14, RGS19 (Homo sapiens, UniProt P49795); experiment: FCPIA, RGS19/Gαo binding
T14 sequence (P49795 1-206 limits assumed): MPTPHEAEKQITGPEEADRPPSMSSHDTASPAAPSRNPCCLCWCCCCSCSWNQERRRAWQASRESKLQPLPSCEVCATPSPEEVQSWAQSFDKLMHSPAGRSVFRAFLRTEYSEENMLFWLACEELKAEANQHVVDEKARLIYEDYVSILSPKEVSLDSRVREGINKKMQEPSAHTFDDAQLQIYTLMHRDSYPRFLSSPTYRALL
In short: as §3

[20] = biological target: T15, RGS8Cys− (Homo sapiens, UniProt P57771, C142S/C89S); experiment: ESI-LC/MS protein adduct analysis, RGS8Cys−; conditions: RGS8Cys− mutant
T15 sequence (P57771 74-189 isoform P57771-2 C107S/C160S): T1 sequence (P57771 56-171 limits assumed) with C34S, C87S

[21] = biological target: T16, 160C RGS8 (C107S) (Homo sapiens, UniProt P57771, C89S); experiment: FCPIA, 160C RGS8/Gαo binding
T16 sequence (P57771 56-171 C89S): T1 sequence (P57771 56-171 limits assumed) with C34S
In short: as §1

[22] = biological target: T17, 160C RGS8 (Homo sapiens, UniProt P57771, C89S); experiment: Gel filtration after compound treatment, 160C RGS8
T17 sequence (P57771 56-171 C89S): T1 sequence (P57771 56-171 limits assumed) with C34S

[23] = concentration dependence or concentration not stated
[24] = read-out: irreversible inhibition of Gα binding after extensive washing
[25] = read-out: total amount of inhibition (without a wash step)
[26] = 100 μM, FITC-casein proteolysis

T9 sequence (P09471 whole entry): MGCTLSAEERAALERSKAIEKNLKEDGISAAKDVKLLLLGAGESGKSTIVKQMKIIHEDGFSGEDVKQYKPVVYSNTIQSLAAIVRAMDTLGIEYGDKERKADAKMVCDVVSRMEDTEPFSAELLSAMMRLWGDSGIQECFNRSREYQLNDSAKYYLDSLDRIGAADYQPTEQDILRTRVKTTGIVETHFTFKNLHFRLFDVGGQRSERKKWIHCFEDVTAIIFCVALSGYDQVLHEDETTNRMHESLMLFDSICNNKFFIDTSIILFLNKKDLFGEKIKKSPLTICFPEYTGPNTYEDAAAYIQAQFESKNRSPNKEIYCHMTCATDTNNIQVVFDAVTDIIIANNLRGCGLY
Chain of Gαo (UniProt P59215) (P59215 whole entry): as the sequence (P09471 whole entry) above, with I93V, A104S, T292P, P294S, A306T counted along it

fold less potent at competing for Gα binding than vehicle-treated RGS8 [1]: 14 fold
Compound: WT RGS8 treated with CCG-50014 (with its covalently attached CCG-50014), recovered from gel filtration (domain or fragment)

Compound: CCN1C(=O)C=CC1=O [NEM, N-ethyl maleimide, reference compound]
inhibition of RGS8/Gαo binding (in words) ([2]; FCPIA): no effect | effect on papain activity [3, 23]: no effect

Compound: Cc1ccc(-n2sc(=O)n(Cc3ccc(F)cc3)c2=O)cc1 [CCG-50014, 4-(4-fluorobenzyl)-2-p-tolyl-1,2,4-thiadiazolidine-3,5-dione]
competition for Gαo binding, treated versus vehicle-treated protein [4]: no discernable difference | IC50 [5]: > 100 µM | adduct formation by LC-MS [6]: covalent adduct | effect on Gαo-dependent membrane localization of GFP-RGS4 [7]: reversed the membrane localization; also recorded: significant decrease | effect on thermal stability of RGS4 [8]: concentration-dependently destabilized | effect on thermal stability of RGS8 [9]: thermally destabilizes | effect on thermal stability of RGS8 ([9]; listed as CCGA-50014): concentration-dependently destabilized | effect on GTPase accelerating (GAP) activity of RGS4 on Gαo [10]: concentration-dependently inhibits the GAP activity; also recorded: inhibited the GTPase accelerating activity | inhibition of RGS16/Gαo binding (in words) [11]: fully inhibits | Hill Slope ([11]; RGS16): −1.33 | effect on thermal stability of Gαo [12]: no effect | residual inhibition after gel filtration [13]: > 90% | selectivity for RGS4 over RGS8 and RGS16 ([14]; FCPIA IC50 values): > 100 fold | inhibitory activity against the RGS4-Gαo protein-protein interaction at pH 6.5 ([14]; FCPIA at pH 6.5 (control for papain assay)): retains full inhibitory activity | Hill Slope ([14]; FCPIA, RGS4 wild type): −1.53 | reversibility of inhibition after washing with DTT ([14]; RGS4 beads, 100 μM for 15 minutes, wash with 1 mM DTT): partially reversed | reversibility of inhibition after washing ([14]; RGS4 beads, 100 μM for 15 minutes, wash without DTT): irreversible inhibitor | inhibition of RGS8/Gαo binding (in words) ([2]; FCPIA): fully inhibits | Hill Slope ([2]; FCPIA, RGS8): −0.99 | Hill Coefficient ([2]; FCPIA, wildtype RGS8, Fig. 5): −0.79 | IC50 ([2]; IC50 (μM), FCPIA, wildtype RGS8, Fig. 5, three experiments): 6.1 µM | reversibility of inhibition after washing with DTT ([2]; RGS8 beads, 100 μM for 15 minutes, wash with 1 mM DTT): partially reversed | reversibility of inhibition after washing ([2]; RGS8 beads, 100 μM for 15 minutes, wash without DTT): irreversible inhibitor | inhibition at 20 µM ([2]; read-out: total amount of inhibition (without a wash step), WT RGS8, 20 μM): 64 ± 2% | effect on GTPase accelerating (GAP) activity of RGS8 on Gαo [15]: concentration-dependently inhibits the GAP activity; also recorded: inhibited the GTPase accelerating activity | IC50 [16]: > 200 µM | inhibition of RGS7/Gαo binding (in words) ([16]; FCPIA): did not have activity | IC50 [17]: 46.5 µM | reversibility of inhibition after washing ([17]; 107C RGS8, 20 μM): partially reversed | Hill Coefficient ([17]; FCPIA, 107C RGS8, Fig. 5): −0.54 | inhibition at 20 µM [17, 24]: ~20% | inhibition at 20 µM [17, 25]: 45 ± 2% | effect on intrinsic rate of GTP hydrolysis by Gαo [18]: did not alter | inhibition of RGS19/Gαo binding (in words) [19]: fully inhibits | Hill Slope ([19]; RGS19): −0.61 | adduct formation by LC-MS [20]: No adducts are observed | IC50 [21]: 0.71 µM | reversibility of inhibition after washing ([21]; 160C RGS8, 20 μM): completely irreversible | Hill Coefficient ([21]; FCPIA, 160C RGS8, Fig. 5): −0.36 | inhibition at 20 µM [21, 24]: ~50% | inhibition at 20 µM [21, 25]: 56 ± 1% | effect on papain activity [3, 26]: no effect | state of the protein after compound treatment [22]: formed aggregates; also recorded: completely (and visually) aggregates

Compound: NC(=O)CI [iodoacetamide]
effect on papain activity [3, 26]: markedly inhibits | effect on papain activity [3, 23]: concentration-dependently inhibited | effect on papain activity ([3]; concentration dependence or concentration not stated, listed as IA): inhibited the proteolytic activity of papain in a concentration-dependent manner
